Test results as given in ChEMBL document CHEMBL2146441, “2,6-Disubstituted imidazo[2,1-b][1,3,4]thiadiazoles: search for anticancer agents” (2012).

What was measured:
Type in all cases: functional
NCI-H322M = test: Cytotoxicity against human NCI-H322M cells assessed as cell growth at 10^-5 M after 48 hrs by SRB assay; conditions: read-out: Activity
UACC-62 = test: Cytotoxicity against human UACC62 cells assessed as cell growth at 10^-5 M after 48 hrs by SRB assay; conditions: UACC-62, 48 h, read-out: Activity
OVCAR-4 = test: Cytotoxicity against human OVCAR4 cells assessed as cell growth at 10^-5 M after 48 hrs by SRB assay; conditions: OVCAR-4, 48 h, read-out: Activity
OVCAR-8 [1] = test: Cytotoxicity against human OVCAR8 cells assessed as cell growth at 10^-5 M after 48 hrs by SRB assay; conditions: OVCAR-8, 48 h, read-out: Activity
UO-31 [2] = test: Cytotoxicity against human UO31 cells assessed as cell growth at 10^-5 M after 48 hrs by SRB assay; conditions: UO-31, 48 h, read-out: Activity
MDA-MB-231 = test: Cytotoxicity against human MDA-MB-231 cells assessed as cell growth at 10^-5 M after 48 hrs by SRB assay; conditions: MDA-MB-231, 48 h, read-out: Activity
MOLT-4 = test: Cytotoxicity against human MOLT4 cells assessed as cell growth at 10^-7 M after 48 hrs by SRB assay; conditions: MOLT-4, 48 h, read-out: Activity
SNB-75 = test: Cytotoxicity against human SNB75 cells assessed as cell growth at 10^-4 M after 48 hrs by SRB assay; conditions: SNB-75, 48 h, read-out: Activity
UACC-257 = test: Cytotoxicity against human UACC257 cells assessed as cell growth at 10^-4 M after 48 hrs by SRB assay; conditions: UACC-257, 48 h, read-out: Activity
OVCAR-8 [3] = test: Cytotoxicity against human OVCAR8 cells assessed as cell growth at 10^-4 M after 48 hrs by SRB assay; conditions: OVCAR-8, 48 h, read-out: Activity
OVCAR-3 = test: Cytotoxicity against human OVCAR3 cells assessed as cell growth at 10^-7 M after 48 hrs by SRB assay; conditions: OVCAR-3, 48 h, read-out: Activity
MDA-MB-468 = test: Cytotoxicity against human MDA-MB-468 cells assessed as cell growth at 10^-7 M after 48 hrs by SRB assay; conditions: MDA-MB-468, 48 h, read-out: Activity
CCRF-CEM = test: Cytotoxicity against human CCRF-CEM cells assessed as cell growth at 10^-8 M after 48 hrs by SRB assay; conditions: read-out: Activity
How it was run: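 NCI-60 screen: lines kept in RPMI 1640 with 5% FBS, seeded at 5000–40,000 cells/well by doubling time, preincubated 24 h at 37 °C in 5% CO2. Time-zero plates TCA-fixed at drug addition. DMSO stocks diluted in medium, 48 h exposure. Fixation in cold TCA (final 10% adherent, 16% suspension), 0.4% SRB stain, solubilised in 10 mM Tris base, A515. Percent growth computed against control and time-zero.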

SR = test: Cytotoxicity against human SR cells assessed as cell growth at 10^-8 M after 48 hrs by SRB assay; conditions: read-out: Activity
HCT-116 = test: Cytotoxicity against human HCT116 cells assessed as cell growth at 10^-8 M after 48 hrs by SRB assay; conditions: HCT-116, 48 h, read-out: Activity
How it was run: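 NCI-60 five-dose screen. Cells were grown in RPMI 1640 with 5% FBS and seeded at 5000–40,000 cells/well according to doubling time. They were pre-incubated 24 h at 37 °C in 5% CO₂, and time-zero (Tz) plates were TCA-fixed at drug addition. Five 10-fold dilutions of DMSO stock were applied for 48 h. Read-out was SRB staining, 515 nm absorbance, with percent growth calculated versus Tz and untreated control.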

KM12 = test: Cytotoxicity against human KM12 cells assessed as cell growth at 10^-8 M after 48 hrs by SRB assay; conditions: KM12, 48 h, read-out: Activity
OVCAR-5 = test: Cytotoxicity against human OVCAR5 cells assessed as cell growth at 10^-8 M after 48 hrs by SRB assay; conditions: OVCAR-5, 48 h, read-out: Activity
SN12C = test: Cytotoxicity against human SN12C cells assessed as cell growth at 10^-8 M after 48 hrs by SRB assay; conditions: read-out: Activity
PC-3 = test: Cytotoxicity against human PC3 cells assessed as cell growth at 10^-8 M after 48 hrs by SRB assay; conditions: PC-3, 48 h, read-out: Activity
HOP-92 = test: Cytotoxicity against human HOP92 cells assessed as cell growth at 10^-6 M after 48 hrs by SRB assay; conditions: HOP-92, 48 h, read-out: Activity
UO-31 [4] = test: Cytotoxicity against human UO31 cells assessed as cell growth at 10^-6 M after 48 hrs by SRB assay; conditions: UO-31, 48 h, read-out: Activity
NCI-H23 [5] = test: Growth inhibition of human NCI-H23 cells after 48 hrs by SRB assay; conditions: NCI-H23, 48 h
How it was run: (§1)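 Adherent NCI-60 lines grown in RPMI 1640 with 5% FBS, seeded at 5000–40,000 cells/well, and preincubated 24 h at 37 °C, 5% CO2. Compound, stocked in DMSO, given either once at 10^-5 M or at five 10-fold dilutions for 48 h. Cells fixed with cold TCA (final 10%), stained with 0.4% SRB, and read at 515 nm. GI50 taken as 50% reduction in net protein increase versus time-zero and control plates.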

SK-MEL-5 [6] = test: Growth inhibition of human SK-MEL-5 cells after 48 hrs by SRB assay; conditions: SK-MEL-5, 48 h, read-out: LC50 (the source's name); how it was run: as §1
A549 = test: Cytotoxicity against human A549 cells assessed as cell growth at 10^-4 M after 48 hrs by SRB assay; conditions: A549, 48 h, read-out: Activity
[7] = Cytotoxicity against human NCI-ADR-RES cells assessed as cell growth at 10^-4 M after 48 hrs by SRB assay; conditions: read-out: Activity
NCI-H23 [8] = test: Growth inhibition of human NCI-H23 cells at 10^-8 M after 48 hrs by SRB assay; parameters: scale not given: the % may be the effect or the level left
NCI-H23 [9] = test: Growth inhibition of human NCI-H23 cells at 10^-7 M after 48 hrs by SRB assay; parameters: scale not given: the % may be the effect or the level left
NCI-H23 [10] = test: Growth inhibition of human NCI-H23 cells at 10^-6 M after 48 hrs by SRB assay; parameters: scale not given: the % may be the effect or the level left
NCI-H23 [11] = test: Growth inhibition of human NCI-H23 cells at 10^-5 M after 48 hrs by SRB assay; parameters: scale not given: the % may be the effect or the level left
NCI-H23 [12] = test: Growth inhibition of human NCI-H23 cells at 10^-4 M after 48 hrs by SRB assay; parameters: scale not given: the % may be the effect or the level left
SK-MEL-5 [13] = test: Growth inhibition of human SK-MEL-5 cells at 10^-7 M after 48 hrs by SRB assay; parameters: scale not given: the % may be the effect or the level left
SK-MEL-5 [14] = test: Growth inhibition of human SK-MEL-5 cells at 10^-6 M after 48 hrs by SRB assay; parameters: scale not given: the % may be the effect or the level left
SK-MEL-5 [15] = test: Growth inhibition of human SK-MEL-5 cells at 10^-4 M after 48 hrs by SRB assay; parameters: scale not given: the % may be the effect or the level left
SK-MEL-5 [16] = test: Growth inhibition of human SK-MEL-5 cells at 10^-8 M after 48 hrs by SRB assay; parameters: scale not given: the % may be the effect or the level left

Row | Structure (SMILES) | growth at 10 µM (NCI-H322M) [%] | growth at 10 µM (UACC-62) [%] | growth at 10 µM (OVCAR-4) [%] | growth at 10 µM (OVCAR-8 [1]) [%] | growth at 10 µM (MDA-MB-231) [%] | growth at 0.1 µM (MOLT-4) [%] | growth at 100 µM (SNB-75) [%] | growth at 100 µM (UACC-257) [%] | growth at 100 µM (OVCAR-8 [3]) [%] | growth at 0.1 µM (OVCAR-3) [%] | growth at 0.1 µM (MDA-MB-468) [%] | growth at 0.01 µM (CCRF-CEM) [%] | growth at 0.01 µM (SR) [%] | growth at 0.01 µM (HCT-116) [%] | growth at 0.01 µM (KM12) [%] | growth at 0.01 µM (OVCAR-5) [%] | growth at 0.01 µM (SN12C) [%] | growth at 0.01 µM (PC-3) [%] | growth at 1 µM (UO-31 [4]) [%] | also measured
1 | COc1ccc(-c2nn3cc(-c4ccc(O)cc4O)nc3s2)cc1 | 23 | 24 | -60 | 7 | -54 | 89 | -37 | -5 | -8 | 98 | 78 | 98 | 89 | 94 | 98 | 92 | 99 | 96 | 68 | growth at 10 µM (UO-31 [2]): -46%; growth at 1 µM (HOP-92): 25%
2 | COc1ccc(-c2nn3cc(-c4cccc(N)c4)nc3s2)cc1 | 44 | 26 | 7 | 31 | 5 | 100 | -49 | 7 | -54 | 98 | 80 | 96 | 103 | 99 | 98 | 103 | 91 | 91 | 60 | GI50 (NCI-H23 [5]): 4.9 µM; TGI (NCI-H23 [5]): > 100 µM; CC50 (NCI-H23 [5]; read-out: LC50 (the source's name)): > 100 µM; CC50 (SK-MEL-5 [6]): 3.32 µM; growth at 100 µM (A549): -46%; growth at 100 µM [7]: -11%; Activity (NCI-H23 [8]): 92%; Activity (NCI-H23 [9]): 89%; Activity (NCI-H23 [10]): 84%; Activity (NCI-H23 [11]): 35%; Activity (NCI-H23 [12]): 2%; Activity (SK-MEL-5 [13]): 91%; Activity (SK-MEL-5 [14]): 75%; Activity (SK-MEL-5 [15]): -96%; Activity (SK-MEL-5 [16]): 91%
